Measured values reported in ChEMBL document CHEMBL3244118, “3-(3-Substituted prop-1-enyl)cephalosporins” (1977).

Key:
Type in all cases: functional
[1] = system: Staphylococcus aureus; test: Antibacterial activity against penicillin G-resistant Staphylococcus aureus ATCC 14154 by agar inclusion method
How it was run: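 MIC by agar inclusion in brain heart infusion medium, pH 7.4, using twofold dilutions. Strain ATCC 14154 is penicillin G resistant. Values reported in […].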

[2] = system: Streptococcus pyogenes; test: Antibacterial activity against Streptococcus pyogenes ATCC 8668 by agar inclusion method
How it was run: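 MIC by agar inclusion, twofold dilutions in brain heart infusion medium at pH 7.4, reported in […].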

[3] = system: Staphylococcus aureus; test: Antibacterial activity against Staphylococcus aureus Smith infected in sc dosed mouse assessed as survival of host administered 1 hr and 5 hrs post challenge measured 72 hrs post challenge
How it was run: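 Mice infected ip with about 2×10^3 S. aureus Smith organisms per mouse, culture diluted in 4% hog gastric mucin for uniformly lethal infection. Twofold dilutions given sc in equally divided portions at 1 and 5 h postinfection, four groups of ten mice. Survivors observed for 72 h. PD50 (total mg/kg protecting 50%) calculated by probit analysis.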

| SMILES | MIC [1] [µM] | MIC [2] [µM] | PD50 [3] [µmol/kg] |
| --- | --- | --- | --- |
| Cn1nnnc1SC/C=C/C1=C(C(=O)[O-])N2C(=O)[C@@H](NC(=O)Cc3cccs3)[C@H]2SC1.[Na+] | 200 | 1.6 | 0.3 |
| Cn1nnnc1SCC1=C(C(=O)[O-])N2C(=O)[C@@H](NC(=O)Cc3cccs3)[C@H]2SC1.[Na+] | 100 | 13 | 1.69 |
| CC(=O)OC/C=C/C1=C(C(=O)[O-])N2C(=O)[C@@H](NC(=O)Cc3cccs3)[C@H]2SC1.[Na+] | 560 | < 2 | 1.85 |
| CC(=O)OCC1=C(C(=O)[O-])N2C(=O)[C@@H](NC(=O)Cc3cccs3)[C@H]2SC1.[Na+] [CEPHALOTHIN SODIUM] | 480 | 74 | 3.54 |
